Results gathered from unrelated publications.
Compare with care: the assays were run in different laboratories.
P2RX7: P2X purinoceptor 7 (P2RX7, Homo sapiens, UniProt Q99572)
4-aminobutyrate aminotransferase, mitochondrial: 4-aminobutyrate aminotransferase, mitochondrial (Homo sapiens, UniProt P80404)
DCAF1: DDB1- and CUL4-associated factor 1 (DCAF1, Homo sapiens, UniProt Q9Y4B6)

O=C(c1ccc(Br)cc1)N1CCC(n2cncc2-c2ccc(OS(=O)(=O)c3cccc4cnccc34)cc2)CC1 — inhibition (P2RX7; ligand displacement, radioligand; 1 µM, cell membranes): > 70%
N[C@H]1C=C(C(=O)O)CC(F)(F)C1 — kinact/KI (4-aminobutyrate aminotransferase, mitochondrial; enzyme activity, inhibitor): 2.83 M⁻¹ s⁻¹
C[C@@H]1CN(c2ccc(-c3cc(C(=O)NCCOCCOCCOCCOCCOCCOCCNC(=O)/C=C/c4[nH]cc(C(=O)N[C@@H](CC(N)=O)c5ccc(F)c(Cl)c5)c4-c4ccc(Cl)cc4F)ccc3F)cc2NC(=O)c2ccc(F)cc2C(F)(F)F)C[C@H](C)N1C — ΔTm (DCAF1; thermal stability, DSF; 5.5 µM): 5.3 °C
C=CC(=O)N1CCC(COCC(=O)N2CCN(c3nc(-c4cnc(N)nc4C(F)F)nc(N4CCOC[C@@H]4C)n3)CC2)CC1 — remaining binding (Ribosomal protein S6 kinase alpha-4, N-terminal kinase domain (RPS6KA4, Homo sapiens, UniProt O75676); binding, competition with immobilised ligand; 1 µM): 93%
Cc1cc([C@@H](C)Nc2ccccc2C(=O)O)c2nc(N3CCC(F)(F)CC3)c(C#N)c(=O)n2c1 — remaining binding (Hepatocyte growth factor receptor (MET, Homo sapiens, UniProt P08581); binding, competition with immobilised ligand; 1 µM): 100%
O=C(c1ccc(I)cc1)N1CCC(n2cncc2-c2ccc(OS(=O)(=O)c3cccc4cnccc34)cc2)CC1 — inhibition (P2RX7; ligand displacement, radioligand; 1 µM, cell membranes): > 70%
COc1cc(-c2cncc3c2CN(C)Cc2cc(N4CCNCC4)ccc2-3)cc(OC)c1OC — remaining activity (Hepatocyte growth factor receptor (MET, Homo sapiens, UniProt P08581, Y1230H); enzyme activity, inhibitor; 1 µM): 86%
CNc1ncc2c(/C=C/C(=O)N3CCC(OC)CC3)nn(Cc3cccc(C(F)(F)F)c3)c2n1 — remaining activity (Mitogen-activated protein kinase kinase kinase 11 (MAP3K11, Homo sapiens, UniProt Q16584); enzyme activity, inhibitor, radiometric; 1 µM): 97%
COc1ccccc1C(=O)/C=C/c1cn(Cc2cn(-c3ccnc4cc(Cl)ccc34)nn2)c2ccccc12 — inhibition (Calcium-dependent protein kinase 1 (CDPK1, Plasmodium falciparum, UniProt P62344); enzyme activity, inhibitor, ADP detection; 5 µM): 88.3%
N[C@H]1CC(C(=O)O)=CC(F)(F)C1 — kinact/KI (4-aminobutyrate aminotransferase, mitochondrial; enzyme activity, inhibitor): 2 M⁻¹ s⁻¹
C[C@@H]1CN(c2ccc(-c3cc(C(=O)NCCOCCOCCOCCOCCNC(=O)Cn4cc(-c5[nH]cc(C(=O)N[C@@H](CC(N)=O)c6ccc(F)c(Cl)c6)c5-c5ccc(Cl)cc5F)cn4)ccc3F)cc2NC(=O)c2c[nH]c(=O)cc2C(F)(F)F)C[C@H](C)N1C — ΔTm (DCAF1; thermal stability, DSF; 5.5 µM): 8 °C
Cc1nn(CCc2ccccc2)c2ncc(C(=O)NCc3cccnc3)c(Cl)c12 — kinact (Prolyl endopeptidase (PREP, Homo sapiens, UniProt P48147); enzyme activity, inhibitor, fluorescence): 0.000233 s⁻¹
Cc1cc(NC(=O)c2cccc(NC(=O)/C=C/CN(C)C)c2)ccc1Nc1nccc(-c2cccnc2)n1 — remaining binding (Interleukin-1 receptor-associated kinase 1 (IRAK1, Homo sapiens, UniProt P51617); binding, competition with immobilised ligand; 1 µM): 11%
